According to ChEMBL document CHEMBL1123795, “Inhibitors of dopamine beta-hydroxylase. 3. Some 1-(pyridylmethyl)imidazole-2-thiones” (J Med Chem, 1987):

Tests used:
[1] = biological target: T1, Dopamine beta-hydroxylase (Rattus norvegicus, UniProt Q05754); assay: Inhibition of Dopamine beta hydroxylase in spontaneously hypertensive rats; Value ranges from 21-35
T1 sequence (Q05754 whole entry): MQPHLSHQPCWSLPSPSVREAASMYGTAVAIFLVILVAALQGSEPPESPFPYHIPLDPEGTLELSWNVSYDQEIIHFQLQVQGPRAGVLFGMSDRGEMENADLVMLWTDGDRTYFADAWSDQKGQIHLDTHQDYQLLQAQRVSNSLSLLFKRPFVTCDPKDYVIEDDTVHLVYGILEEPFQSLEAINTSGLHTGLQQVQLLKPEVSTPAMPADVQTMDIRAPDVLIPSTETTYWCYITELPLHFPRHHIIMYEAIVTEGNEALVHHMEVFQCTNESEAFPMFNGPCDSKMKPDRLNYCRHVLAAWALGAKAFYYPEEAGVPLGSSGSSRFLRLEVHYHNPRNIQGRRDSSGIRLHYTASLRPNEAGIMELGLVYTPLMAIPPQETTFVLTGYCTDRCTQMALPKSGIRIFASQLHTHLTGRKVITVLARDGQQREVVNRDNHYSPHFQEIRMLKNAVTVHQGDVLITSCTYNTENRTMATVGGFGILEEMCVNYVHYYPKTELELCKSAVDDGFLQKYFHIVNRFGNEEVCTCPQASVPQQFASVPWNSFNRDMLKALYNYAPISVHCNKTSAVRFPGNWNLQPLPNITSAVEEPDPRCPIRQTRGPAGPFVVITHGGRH

[2] = system: Rattus norvegicus; assay: Antihypertensive activity was determined by decrease in blood pressure response in spontaneously hypertensive rat was determined after intraperitoneal administration at a dose of 50 mg/kg; assay type: functional
Method in brief: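 SHR received a single 50 mg/kg ip dose given as a solution in 20% DMF. Blood pressure was read 2 h after dosing, and the reduction (±SEM) was expressed relative to vehicle-dosed control animals.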

[3] = biological target: T1, Dopamine beta-hydroxylase; assay: Inhibition of Dopamine beta hydroxylase in spontaneously hypertensive rats; Value range from 8.9-13
[4] = system: Rattus norvegicus; assay: Percent increase in DA/NE ratio was determined from assay of DA and NE in the mesenteric artery of spontaneously hypertensive rat after two doses for 50 mg/kg peroral administration; assay type: functional; conditions: route oral
Method in brief: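 SHR received two 50 mg/kg doses 18 h apart as suspensions in a 5% PEG 400, 1% methocel vehicle. DA and NE were then assayed in mesenteric artery. The percent change in DA/NE ratio (±SEM) was expressed relative to vehicle-dosed controls.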

[5] = biological target: T1, Dopamine beta-hydroxylase; assay: Inhibition of Dopamine beta hydroxylase in spontaneously hypertensive rats; Value ranges from 76-220
[6] = biological target: T2, Dopamine beta-hydroxylase (Rattus norvegicus) (UniProt Q05754); assay: Inhibition of Dopamine beta hydroxylase in spontaneously hypertensive rats at a concentration of 10e-4
T2 sequence (whole entry): T1 sequence (Q05754 whole entry)
Method in brief: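 The DBH assay was run in vitro, with percent inhibition of product formation versus control measured at 10⁻⁴ M compound.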

[7] = biological target: T1, Dopamine beta-hydroxylase; assay: Inhibition of Dopamine beta hydroxylase in spontaneously hypertensive rats; Value ranges from 1.3-4.6
[8] = biological target: T1, Dopamine beta-hydroxylase; assay: Inhibition of Dopamine beta hydroxylase in spontaneously hypertensive rats; Value ranges from 89-121
[9] = biological target: T1, Dopamine beta-hydroxylase
[10] = biological target: T1, Dopamine beta-hydroxylase; assay: Inhibition of Dopamine beta hydroxylase in spontaneously hypertensive rats; Value ranges from 0.4-1.1

With Oc1ccc(Cn2ccnc2S)nc1 the IC50 [1] was 27 µM and the “Decrease in blood pressure” value [2] was 22 mmHg.
S=c1[nH]ccn1Cc1ccccc1 gave an IC50 [3] of 11 µM.
Sc1nccn1Cc1ccccn1 was tested, and the Increase [4] was 141%, the IC50 [5] was 131 µM and the “Decrease in blood pressure” value [2] was 35 mmHg.
For COc1ccc(Cn2ccnc2S)cn1, the inhibition [6] was 17%.
In the case of Sc1nccn1Cc1ccncc1, the Increase [4] is reported as 49%, the inhibition [6] is reported as 17% and the “Decrease in blood pressure” value [2] is reported as 38 mmHg.
Oc1ccc(Cn2cc[nH]c2=S)cc1 was tested, and the Increase [4] was 95%, the IC50 [7] was 2.6 µM and the “Decrease in blood pressure” value [2] was 22 mmHg.
In the case of Sc1nccn1Cc1cccnc1, the Increase [4] is reported as 52%, the IC50 [8] is reported as 104 µM and the “Decrease in blood pressure” value [2] is reported as 34 mmHg.
For Fc1cc(F)cc(Cn2cc[nH]c2=S)c1, the Increase [4] was 407%, the “Decrease in blood pressure” value [2] was 50 mmHg and the IC50 [9] was 1.2 µM.
For CCCCc1ccc(C(=O)O)nc1 [FUSARIC ACID], the Increase [4] was 80%, the “Decrease in blood pressure” value [2] was 54 mmHg and the IC50 [10] was 0.7 µM.
Oc1ccc(Cn2ccnc2S)cn1 was tested, and the inhibition [6] was 7%.
